{"source": "paper PMC4973383", "about": "(Acta Pharmacologica Sinica, 2016)", "key": {"BALB/c-nu nude mice": {"system": "BALB/c-nu nude mice", "experiment": "Preliminary treatment safety in tumor-bearing nude mice", "format": "in vivo", "summary_of_the_method": "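Female BALB/c-nu nude mice aged 3-4 weeks received 1×10^6 HCT8/ADR cells subcutaneously on the back. They were randomised into five groups of six: PBS, test nanoparticles or Dox given peritumorally, and test nanoparticles or Dox given intravenously. Dosing started at about 100 mm³ tumour volume, at 2 mg/kg Dox-equivalent every two days over 22 d. Body weight was monitored. At endpoint, organs were weighed, organ coefficient was taken as organ weight/body weight×100%, and histology was done.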"}, "HCT8/ADR cells [1]": {"system": "HCT8/ADR cells", "experiment": "In vitro cytotoxicity, MTT assay", "format": "cell-based, human", "conditions": "48 h, concentration up to 20 μg/mL", "summary_of_the_method": "(§1)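 HCT8 and HCT8/ADR cells were grown in RPMI-1640 with 10% FBS, streptomycin and penicillin at 37 °C under 5% CO₂. Cells were seeded at 5×10^3 per well and grown 24 h, then exposed to varying concentrations of test nanoparticles or free Dox for 48 h. MTT (5 mg/mL stock) was added for a further 4 h, then DMSO. Absorbance was read at 490 nm and viability calculated. Run in triplicate.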"}, "HCT8 cells": {"system": "HCT8 cells", "experiment": "In vitro cytotoxicity, MTT assay", "format": "cell-based, human", "conditions": "48 h, Dox-equivalent concentration", "summary_of_the_method": "as §1"}, "HCT8/ADR cells [2]": {"system": "HCT8/ADR cells", "experiment": "Intranuclear distribution by confocal microscopy", "format": "cell-based, human", "conditions": "4 h incubation, DAPI counterstain", "summary_of_the_method": "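HCT8/ADR cells were seeded at 2×10^4 per well in RPMI-1640 with 10% FBS and grown 24 h. They were incubated 4 h with test nanoparticles or free Dox, washed twice in ice-cold PBS, and fixed in fresh 4% paraformaldehyde for 15 min at room temperature. Nuclei were counterstained with DAPI and imaged by confocal laser scanning microscopy for Dox fluorescence.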"}, "HCT8/ADR cells [3]": {"system": "HCT8/ADR cells", "experiment": "Effect of verapamil", "format": "cell-based, human", "conditions": "HCT8/ADR cells pretreated with verapamil 50 μmol/L for 2 h; drug incubation 1 h or 2 h; flow cytometry"}}, "data": [{"smiles": "COc1cccc2c1C(=O)c1c(O)c3c(c(O)c1C2=O)C[C@@](O)(C(=O)CO)C[C@@H]3O[C@H]1C[C@H](N)[C@H](O)[C@H](C)O1", "note": "[Dox, Doxorubicin]", "values": [{"measurement": "body weight change", "setting": "BALB/c-nu nude mice; Dox dose 2 mg/kg per two days over 22 d, nude mice bearing HCT8/ADR tumor", "value": "remarkable body weight loss"}, {"measurement": "histological examination of major organs", "setting": "BALB/c-nu nude mice; at experimental endpoint, 22 d", "value": "degeneration and edema and focal cytolysis necrosis in the liver and spleen"}, {"measurement": "organ coefficient of liver and spleen", "setting": "BALB/c-nu nude mice; iv, at experimental endpoint, 22 d", "value": "reduced markedly"}, {"measurement": "antitumor activity (cytotoxicity)", "setting": "HCT8/ADR cells [1]", "value": "ineffective"}, {"measurement": "IC50 (cell proliferation)", "setting": "HCT8 cells", "value": "approximately 1 μg/mL"}, {"measurement": "Dox-related red fluorescence, intranuclear accumulation", "setting": "HCT8/ADR cells [2]", "value": "hardly observed"}, {"measurement": "change of uptake efficiency after verapamil", "setting": "HCT8/ADR cells [3]", "value": "clearly increased uptake efficiency"}]}]}
